Results from different studies.
Target: Tyrosine-protein kinase Fyn (FYN, Homo sapiens, UniProt P06241)

SMILES	test	conditions	remaining binding [%]
C[C@@H]1CN(c2cc(-c3n[nH]c4ccc(OC5(C)CC5)cc34)ncn2)C[C@H](C)O1	cell-free assay, competition with immobilised ligand	0.1 µM	100
Nc1ncc2c(n1)-c1c([nH]c3ccc(C#CC4CC4)cc13)CCCC2	binding, competition with immobilised ligand	1 µM	100
O=C(c1ccc(Nc2nccc(-c3cc4ccccc4s3)n2)cc1)N1CCC(N2CCCC2)CC1	binding, competition with immobilised ligand	1 µM	85
C[C@@H]1CCN(c2nccc(-c3cnn4ncccc34)n2)C1	binding	1 µM	88
CC(C)CC(=O)N1CCc2nc(-c3ccc(Br)cc3)nc(N(C)Cc3ccccc3)c2C1	cell-free assay, competition with immobilised ligand	0.1 µM	100
c1cnn2ncc(-c3ccnc(N4CCC45COC5)n3)c2c1	binding	1 µM	79
COc1cnc(Nc2cccc(S(N)(=O)=O)c2)nc1N1CCN(c2ccccc2)C(=O)C1	binding, competition with immobilised ligand	1 µM	100
CN(C)CC#Cc1ccc(OCCCc2sc(N3CCc4cccc(C(=O)Nc5nc6ccccc6s5)c4C3)nc2C(=O)O)c(F)c1	cell-free assay, competition with immobilised ligand	1 µM	96
CN(C)c1nccc(-c2cnn3ncccc23)n1	binding	1 µM	100
CS(=O)(=O)N1CCCC(NC(=O)[C@H](CCC2CCCCC2)NC(=O)c2ccc(CNC(=O)c3cnc4ccccn34)cc2)C1 (some centres unmarked)	cell-free assay, competition with immobilised ligand	0.1 µM	80
COc1ccnn2ncc(-c3ccnc(N(C)C)n3)c12	binding	1 µM	100
C=CC(=O)N1CCC(C(=O)NCC(=O)N2CCN(c3nc(-c4cnc(N)nc4C(F)F)nc(N4CCOCC4)n3)CC2)CC1	binding, competition with immobilised ligand	1 µM	100
C[C@@H](c1ccc(-n2cnc3c(N)ncnc32)cc1)N1CCc2nn(C)c(Cc3ccccc3)c2C1=O	binding, competition with immobilised ligand	0.1 µM	100
O=C(NCCCN1CCOCC1)c1ccc(Nc2ncc(Cl)c(-c3ccc(Cl)s3)n2)cc1	binding, competition with immobilised ligand	1 µM	100
CN(c1nccc(-c2cnn3ncccc23)n1)C1CC1	binding	1 µM	85
O=C(O)[C@@H]1[C@@H](Cn2nnc3ccccc3c2=O)CC[C@H]1C(=O)c1ccc(OCCC2CCOCC2)cc1	cell-free assay, competition with immobilised ligand	1 µM	76
N[C@@H]1CCN(c2nccc(-c3cnn4ncccc34)n2)C1	binding	1 µM	100
O=C(c1ccc(Nc2ncc(Cl)c(-c3ccc(Cl)s3)n2)cc1)N1CCC(N2CCCC2)CC1	binding, competition with immobilised ligand	1 µM	100
CS(=O)(=O)NCC[C@H](NC(=O)c1cncc2c1cnn2-c1ccc(F)cc1)c1ccnc(S(C)(=O)=O)c1	cell-free assay, competition with immobilised ligand	1 µM	100
O=C(Nc1c[nH]nc1C(=O)NC1CCNCC1)c1cc(F)cc(F)c1	binding, competition with immobilised ligand	1 µM	100
